In brackets after ≈: the same amount, converted by molar mass. Several values for one entry are separate records, joined by “and”; a condition that tells them apart may be missing. Identical values can stand only once. Activity calls are given as the source filed them. The rule behind the calls is not given here.
Key:
[1] = Selectivity index, ratio of IC50 for antiplasmodial activity against chloroquine-resistant Plasmodium falciparum FcB1 to IC50 for antiplasmodial activity against multidrug-resistant Plasmodium falciparum W2; type: functional
[2] = Toxicity in zebrafish embryos assessed as reduction in egg hatching at 10 to 100 ug/ml measured 5 days post fertilization; set-up: species or system Danio rerio; conditions: in vivo, 120 h, dose 10-100 µg/ml, time 5 day
[3] = Toxicity in zebrafish embryos assessed as modified heart rate at 10 to 100 ug/ml measured for 3 days; set-up: species or system Danio rerio; conditions: in vivo, 72 h, dose 10-100 µg/ml, time 3 day
[4] = Toxicity in zebrafish embryos assessed as reduction in brain size at 10 to 100 ug/ml measured for 3 days; type: tissue-based, Danio rerio; conditions: in vivo, 72 h, dose 10-100 µg/ml, time 3 day
[5] = Toxicity in zebrafish embryos assessed as reduction in egg hatching measured for 72 hrs; set-up: species or system Danio rerio; conditions: in vivo, dose 10-100 µg/ml
[6] = Toxicity in mouse at 200 mg/kg, po administered 2 hrs once for 6 hrs and measured for 24 hrs; type: organism-based; conditions: in vivo
Procedure, shortened: (§1)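 Two mice per route (i.p. or p.o.) received 4 increasing doses over 6 h (every 2 h) in Tween 80/EtOH/saline (7/3/90), then were followed for 24 h for health or behavioural problems. Maximal dose is set as 50% of the cumulative dose giving toxicity.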

[7] = Aqueous solubility of compound assessed as Cmax incubated for 3 days by UV spectrophotometer based shake-flask method; type: physicochemical; conditions: water (aqueous); time 3 day; read-out: Cmax
Procedure, shortened: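 Shake-flask: excess solid stirred overnight in MilliQ water at RT (~25 °C), filtered 0.45 μm, diluted, absorbance read at the λmax from a UV scan. Quantified against a 3-point calibration curve (R² > 0.95). Fresh saturated solutions were made on 3 consecutive days.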

[8] = Toxicity in zebrafish embryo assessed as egg hatching at 100 ug/ml measured for 72 hrs relative to control; type: tissue-based, Danio rerio; conditions: in vivo, at 100 µg/mL
[9] = Toxicity in mouse at 150 mg/kg, ip administered 2 hrs once for 6 hrs and measured for 24 hrs; type: organism-based; conditions: in vivo; procedure, shortened: as §1
[10] = Cytotoxicity against HUVEC cells assessed as inhibition of cell growth incubated for 48 hrs by fluorescence based assay; type: toxicity; conditions: human
Procedure, shortened: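 HUVEC in EGM-2, at most 10 passages, seeded at 2.5 × 10⁴ cells/well and grown 24 h at 37 °C. Six 2-fold concentrations in triplicate (DMSO max 0.5%) for 48 h. PrestoBlue for 2–3 h, fluorescence 560–590 nm, growth compared with untreated cells. n = 3 separate tests.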

Plasmodium berghei [11] = assay: Antiplasmodial activity against Plasmodium berghei NK173 infected in Swiss CD-1 mouse model of malaria assessed as reduction in parasitaemia at 50 mg/kg, po measured after 4 days by giemsa staining based microscopic analysis relative to control; type: functional; set-up: scale not given: the % may be the effect or the level left; conditions: time 4 day
Procedure, shortened: (§2)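 Peters' 4-day suppressive test: female Swiss CD1 mice (10 weeks, 25 ± 2 g), six per group, infected i.p. with P. berghei NK173-parasitized RBC at D1. Dosing 2–3 h post-infection, then daily for 3 days, in 7% Tween 80/3% EtOH in saline. Giemsa thin tail-blood smears (≥500 erythrocytes) at D4 (2 h post-dose) and D7. Inhibition is taken versus vehicle controls.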

Plasmodium berghei [12] = assay: Antiplasmodial activity against Plasmodium berghei NK173 infected in Swiss CD-1 mouse model of malaria assessed as reduction in parasitaemia at 50 mg/kg, ip measured after 4 days by giemsa staining based microscopic analysis relative to control; type: functional; set-up: scale not given: the % may be the effect or the level left; conditions: time 4 day; procedure, shortened: as §2
Plasmodium falciparum [13] = assay: Antiplasmodial activity against chloroquine-sensitive Plasmodium falciparum 3D7 assessed as intraerythrocytic growth inhibition; type: functional, organism-based
Procedure, shortened: (§3)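 Asexual intraerythrocytic P. falciparum cultured at 37 °C in RPMI with glucose, hypoxanthine, gentamycin and 10% pooled human A+/O+ serum. DMSO stocks of 5–10 mg mL⁻¹ diluted in RPMI, final DMSO at most 1%. Eight two-fold dilutions tested in three consecutive assays. Growth read as Plasmodium lactate dehydrogenase activity at 650 nm against parasitized RBC (100%) and free RBC (0%). IC50 in triplicate; artemisinin and quinine as controls.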

[14] = Hemolytic activity in RBC (unknown origin) assessed as hemolysis at 100 ug/ml incubated for 1 hrs by absorbance based microplate reader analysis relative to control; type: toxicity, cell-based, Erythrocyte; conditions: red blood cells, at 100 µg/mL, read-out: Activity
Procedure, shortened: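 Human A⁺/O⁺ RBC, 10% v/v in PBS, exposed to compound at 100 μg mL⁻¹ final (DMSO < 1%), in duplicate, stirred 1 h at RT. Centrifuged, supernatant OD₅₅₀ read. % lysis = (sample − PBS)/(1% Triton X-100 − PBS) × 100.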

[15] = Toxicity in zebrafish embryos assessed as survival at highest concentration measured for 3 days relative to control; set-up: species or system Danio rerio; conditions: in vivo, time 3 day, read-out: Activity
Procedure, shortened: (§4)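 Zebrafish embryos were synchronized 24 h after collection and kept at 28 °C with chorion intact, 20 per condition in duplicate. They were exposed to 100, 50, 25 or 10 μg mL⁻¹ from 100 mg mL⁻¹ DMSO stocks (final DMSO under 0.1%), with medium renewed daily for 3 days. Aspect, hatching and mortality were followed to 96 hpf against 30 control embryos in water with 0.1% DMSO.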

[16] = Toxicity in zebrafish embryos assessed as brain misshape at 10 to 100 ug/ml measured for 3 days; type: tissue-based, Danio rerio; conditions: in vivo, 72 h, dose 10-100 µg/ml, time 3 day
[17] = Toxicity in zebrafish embryo assessed as survival at 10 to 100 ug/ml measured 24 hrs post fertilization relative to control; set-up: species or system Danio rerio; conditions: in vivo, at 10 to 100 µg/mL, dose 10-100 µg/ml, read-out: Activity; procedure, shortened: as §4
[18] = Selectivity index, ratio of IC50 for cytotoxicity against HUVEC cells to IC50 for antiplasmodial activity against chloroquine-sensitive Plasmodium falciparum 3D7; type: toxicity, cell-based; conditions: human, read-out: Ratio IC50
Plasmodium falciparum [19] = assay: Antiplasmodial activity against multidrug-resistant Plasmodium falciparum W2 assessed as intraerythrocytic growth inhibition; type: functional, organism-based; procedure, shortened: as §3
[20] = Toxicity in zebrafish embryo assessed as developmental defects at 10 to 100 ug/ml measured 24 hrs post fertilization; set-up: species or system Danio rerio; conditions: in vivo, dose 10-100 µg/ml
[21] = Selectivity index, ratio of IC50 for antiplasmodial activity against chloroquine-resistant Plasmodium falciparum FcB1 to IC50 for antiplasmodial activity against chloroquine-sensitive Plasmodium falciparum 3D7; type: functional
Plasmodium falciparum [22] = assay: Antiplasmodial activity against chloroquine-resistant Plasmodium falciparum FcB1 assessed as intraerythrocytic growth inhibition; type: functional, organism-based; procedure, shortened: as §3
Plasmodium falciparum [23] = assay: Antiplasmodial activity against Plasmodium falciparum 3D7 assessed as inhibition of parasite reduction by giemsa staining based analysis; type: functional, organism-based
Procedure, shortened: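 3D7 cultures were exposed to compound for 48 h. Parasitaemia was then scored by microscopy as a visual check of parasite burden.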

[24] = Cytotoxicity against HUVEC confluent cells assessed as inhibition of cell growth incubated for 48 hrs by fluorescence based assay; type: toxicity; conditions: human
Procedure, shortened: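 Confluent HUVEC: plates seeded 3 days before treatment, then exposed to six 2-fold concentrations for 48 h. PrestoBlue fluorescence read-out (560–590 nm), compared with untreated cells.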

[25] = Toxicity in zebrafish embryos assessed as egg hatching at 10 to 100 ug/ml measured for 72 hrs relative to control; type: tissue-based, Danio rerio; conditions: in vivo, at 10 to 100 µg/mL, dose 10-100 µg/ml
Plasmodium berghei [26] = assay: Antiplasmodial activity against Plasmodium berghei NK173 infected in Swiss CD-1 mouse model of malaria assessed as reduction in parasitaemia at 50 mg/kg, po measured after 7 days by giemsa staining based microscopic analysis; type: functional, organism-based; conditions: time 7.0 day; procedure, shortened: as §2
[27] = Oral bioavailability in human; type: ADME, organism-based; conditions: in vivo
[28] = system: Plasmodium vinckei petteri; assay: Antiplasmodial activity against Plasmodium vinckei petteri infected in Swiss mouse model assessed as inhibition of parasite growth administered intraperitoneally for 4 days; type: functional; conditions: 96 h, route ip, time 4 day
[29] = system: Plasmodium vinckei petteri; assay: Antiplasmodial activity against Plasmodium vinckei petteri infected in Swiss mouse model assessed as inhibition of parasite growth at 50 to 100 mg/kg,ip administered for 4 days relative to control; type: functional; set-up: scale not given: the % may be the effect or the level left; conditions: dose 50-100 mg/kg, time 4 day
[30] = system: Plasmodium vinckei petteri; assay: Antiplasmodial activity against Plasmodium vinckei petteri infected in Swiss mouse model assessed as inhibition of parasite growth administered orally for 4 days; type: functional; conditions: 96 h, route po, time 4 day
[31] = system: Plasmodium vinckei petteri; assay: Antiplasmodial activity against Plasmodium vinckei petteri infected in Swiss mouse model assessed as reduction in parasitaemia at 50 mg/kg, ip administered for 4 days; set-up: scale not given: the % may be the effect or the level left; conditions: time 4 day
Plasmodium falciparum [32] = assay: Antiplasmodial activity against Plasmodium falciparum 3D7 assessed as inhibition of parasite reduction by Plasmodium lactate dehydrogenase activity

SMILES: O=C(NCCCNC(=O)c1cc(O)c(O)c(O)c1)c1cc(O)c(O)c(O)c1
- Ratio IC50 [1]: 2
- Activity [2]: Toxic
- Activity [3]: Non-Toxic
- Activity [4]: Non-Toxic
- Activity [5]: Dose-Dependent Effect
- Activity [6]: Non-Toxic
- solubility thermodynamic at 72 h [7]: 610 µM (≈ 231 µg/mL)
- Activity [8]: 20%
- Activity [9]: Non-Toxic
- IC50 at 48 h [10]: 130 µM
- Activity (Plasmodium berghei [11]): 54%
- Activity (Plasmodium berghei [12]): 66%
- IC50 (Plasmodium falciparum [13]): 9.9 µM
- hemolysis at 1 h, 100 ug/ml [14]: < 1%
- survival at 72 h [15]: > 90%
- Activity [16]: Non-Toxic
- survival at 24 h [17]: > 95%
- selectivity ratio [18]: 28
- IC50 (Plasmodium falciparum [19]): 12 µM
- Activity [20]: Non-Toxic
- Ratio IC50 [21]: 2
- IC50 (Plasmodium falciparum [22]): 26 µM

SMILES: O=C(O)c1cc(O)c(O)c(O)c1 [GALLIC ACID]
- solubility thermodynamic at 72 h [7]: 70000 µM (≈ 11900 µg/mL)
- IC50 at 48 h [10]: > 294 µM
- IC50 (Plasmodium falciparum [13]): 68 µM
- hemolysis at 1 h, 100 ug/ml [14]: < 1%
- selectivity ratio [18]: > 4
- IC50 (Plasmodium falciparum [23]): > 10 µM and 68 µM

SMILES: O=C(OCCCOC(=O)c1cc(O)c(OCc2ccccc2)c(O)c1)c1cc(O)c(OCc2ccccc2)c(O)c1
- Activity [3]: Non-Toxic
- Activity [4]: Non-Toxic
- solubility thermodynamic at 72 h [7]: 26 µM (≈ 14.6 µg/mL)
- IC50 at 48 h [10]: 14 µM
- IC50 (Plasmodium falciparum [13]): 1.8 µM
- hemolysis at 1 h, 100 ug/ml [14]: < 1%
- IC50 at 48 h [24]: 12.1 µM
- survival at 72 h [15]: > 90%
- Activity [16]: Non-Toxic
- survival at 24 h [17]: > 95%
- selectivity ratio [18]: 8
- IC50 (Plasmodium falciparum [19]): 1.9 µM
- Activity [20]: Non-Toxic
- Activity [25]: 100%
- IC50 (Plasmodium falciparum [22]): 1.7 µM

SMILES: O=c1oc2c(O)c(O)cc3c(=O)oc4c(O)c(O)cc1c4c23 [ELLAGIC ACID]
- Activity (Plasmodium berghei [26]): inactive
- solubility thermodynamic at 72 h [7]: 18 µM (≈ 5.44 µg/mL)
- IC50 at 48 h [10]: > 165 µM
- IC50 (Plasmodium falciparum [13]): 2.8 µM
- hemolysis at 1 h, 100 ug/ml [14]: < 1%
- bioavailability [27]: 1%
- ED50 [28]: < 1 mg/kg
- Activity [29]: 100%
- selectivity ratio [18]: > 59
- IC50 (Plasmodium falciparum [19]): 8.9 µM
- ED50 [30]: > 100 mg/kg
- Activity [31]: 100%
- IC50 (Plasmodium falciparum [32]): 2.8 µM
- IC50 (Plasmodium falciparum [22]): 7.5 µM

Reference: ChEMBL document CHEMBL5252676, “Dimeric polyphenols to pave the way for new antimalarial drugs” (RSC Med Chem, 2023)
